Measured values taken from ChEMBL document CHEMBL2163301, “Substrates for efficient fluorometric screening employing the NAD-dependent sirtuin 5 lysine deacylase (KDAC) enzyme” (J Med Chem, 2012).

What follows are compounds tested against NAD-dependent protein deacylase sirtuin-5, mitochondrial (Homo sapiens, UniProt Q9NXA8) (assay: Inhibition of SIRT5).
Chain of NAD-dependent protein deacylase sirtuin-5, mitochondrial (Q9NXA8 whole entry): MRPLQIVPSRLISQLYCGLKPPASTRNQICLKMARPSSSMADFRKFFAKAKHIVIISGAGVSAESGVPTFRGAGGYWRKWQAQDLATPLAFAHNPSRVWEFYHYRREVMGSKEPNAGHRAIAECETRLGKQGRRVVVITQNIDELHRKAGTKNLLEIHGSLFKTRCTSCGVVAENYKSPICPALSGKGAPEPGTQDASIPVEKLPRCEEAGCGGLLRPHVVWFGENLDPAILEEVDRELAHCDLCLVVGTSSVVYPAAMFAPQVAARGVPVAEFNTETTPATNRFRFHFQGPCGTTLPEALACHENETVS
Procedure, shortened: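 Recombinant SIRT5 at 50 ng/well (~30 nM, 50 μL) with succinyllysine AMC substrate and NAD in Tris-Cl pH 8.0/BSA buffer. Inhibitor dilutions were prepared in assay buffer from DMSO stocks. IC50 from nonlinear regression of dose–response, two assays in duplicate.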
O=C(O)CCCc1ccccc1 was tested, and the IC50 was greater than 100 µM.
N#C/C(=C\c1ccc(-c2cc(Cl)ccc2Cl)o1)C(=O)Nc1cccc2ncccc12 gave an IC50 greater than 100 µM.
CC(NC(=O)c1ccccc1/N=C/c1c(O)ccc2ccccc12)c1ccccc1 (centres undefined) [SIRTINOL] was tested, and the IC50 was greater than 100 µM.
With O=C(CCCCCCC(=O)Nc1ccccc1)NO [VORINOSTAT] the IC50 was greater than 100 µM.
